According to ChEMBL document CHEMBL4665875, “Synthesis, biological evaluation and in silico modeling of novel pan-genotypic NS5A inhibitors” (Bioorg Med Chem, 2020):

Legend:
[1] = Cmax in Sprague-Dawley rat at 10 mg/kg, po measured after 24 hrs by LC-MS/MS analysis; type: ADME, organism-based; design: route oral, time 24 hrs, dose 10 mg/kg; conditions: Sprague-Dawley, in vivo, read-out: Cmax
Procedure, shortened: (§1)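 Male Sprague-Dawley rats (8–10 weeks), jugular-vein catheterized and fasted 12 h with water available. Oral dose of 10 mg/kg given in 0.5% methyl cellulose. Blood taken into EDTA at 15, 30 min and 1, 2, 4, 8 and 24 h. Plasma protein-precipitated with acetonitrile containing tolbutamide internal standard, held at −20 °C for 15 min, centrifuged, then analysed by LC-MS/MS.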

[2] = Half life in Sprague-Dawley rat at 10 mg/kg, po measured after 24 hrs by LC-MS/MS analysis; type: ADME, organism-based; conditions: Sprague-Dawley, in vivo; procedure, shortened: as §1
[3] = MRTlast in Sprague-Dawley rat at 2 mg/kg, iv measured after 24 hrs by LC-MS/MS analysis; type: ADME, organism-based; conditions: in vivo
Procedure, shortened: (§2)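 Male Sprague-Dawley rats (8–10 weeks), jugular-vein catheterized and fasted 12 h with water available. Intravenous dose of 2 mg/kg given in 10% DMSO/10% Solutol/80% 0.05 M N-methylglucamine. Blood taken into EDTA at 5, 15, 30 min and 1, 2, 4, 8 and 24 h. Plasma precipitated with acetonitrile plus tolbutamide internal standard, then analysed by LC-MS/MS.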

[4] = Tmax in Sprague-Dawley rat at 10 mg/kg, po measured after 24 hrs by LC-MS/MS analysis; type: ADME, organism-based; conditions: Sprague-Dawley, in vivo, read-out: Tmax; procedure, shortened: as §1
[5] = Oral bioavailability in Sprague-Dawley rat at 10 mg/kg, po measured after 24 hrs by LC-MS/MS analysis; type: ADME, organism-based; conditions: in vivo; procedure, shortened: as §1
[6] = Cmax in Sprague-Dawley rat at 2 mg/kg, iv measured after 24 hrs by LC-MS/MS analysis; type: ADME, organism-based; design: route intravenous, dose 2 mg/kg, time 24 hrs; conditions: in vivo; procedure, shortened: as §2
[7] = MRT (0 to infinity) in Sprague-Dawley rat at 10 mg/kg, po measured after 24 hrs by LC-MS/MS analysis; type: ADME, organism-based; conditions: in vivo; procedure, shortened: as §1
[8] = AUC (0 to infinity) in Sprague-Dawley rat at 10 mg/kg, po measured after 24 hrs by LC-MS/MS analysis; type: ADME, organism-based; design: route oral, time 24 hrs, dose 10 mg/kg; conditions: Sprague-Dawley, in vivo; procedure, shortened: as §1
[9] = AUC (0 to infinity) in Sprague-Dawley rat at 2 mg/kg, iv measured after 24 hrs by LC-MS/MS analysis; type: ADME, organism-based; design: route intravenous, dose 2 mg/kg, time 24 hrs; conditions: in vivo; procedure, shortened: as §2
[10] = AUClast in Sprague-Dawley rat at 10 mg/kg, po measured after 24 hrs by LC-MS/MS analysis; type: ADME, organism-based; design: route oral, dose 10 mg/kg, time 24 hrs; conditions: in vivo; procedure, shortened: as §1
[11] = AUClast in Sprague-Dawley rat at 2 mg/kg, iv measured after 24 hrs by LC-MS/MS analysis; type: ADME, organism-based; design: route intravenous, time 24 hrs, dose 2 mg/kg; conditions: in vivo; procedure, shortened: as §2
[12] = Tmax in Sprague-Dawley rat at 2 mg/kg, iv measured after 24 hrs by LC-MS/MS analysis; type: ADME, organism-based; conditions: in vivo; procedure, shortened: as §2
[13] = Half life in Sprague-Dawley rat at 2 mg/kg, iv measured after 24 hrs by LC-MS/MS analysis; type: ADME, organism-based; conditions: in vivo; procedure, shortened: as §2
[14] = MRT (0 to infinity) in Sprague-Dawley rat at 2 mg/kg, iv measured after 24 hrs by LC-MS/MS analysis; type: ADME, organism-based; conditions: in vivo; procedure, shortened: as §2
[15] = MRTlast in Sprague-Dawley rat at 10 mg/kg, po measured after 24 hrs by LC-MS/MS analysis; type: ADME, organism-based; conditions: in vivo; procedure, shortened: as §1
[16] = Cytotoxicity against HCV genotype 1b NS5A infected human HuH7 cells assessed as reduction in cell viability measured after 72 hrs by CellTiter-Glo assay; conditions: HuH7 cells infected with HCV genotype 1b NS5A
[17] = target: T1, Nonstructural protein 5A (Hepatitis C virus) (UniProt Q5L478); experiment: Potency index, ratio of AV-4025 IC50 to test compound IC50 for inhibition of HCV genotype 3a NS5A infected in Huh7 cells assessed as reduction in viral replication incubated 3 days and measured by bright Glo-luciferase reporter gene assay; type: cell-based; conditions: Hepatitis C virus subtype 3a; time 3.0 day
T1 sequence (whole entry): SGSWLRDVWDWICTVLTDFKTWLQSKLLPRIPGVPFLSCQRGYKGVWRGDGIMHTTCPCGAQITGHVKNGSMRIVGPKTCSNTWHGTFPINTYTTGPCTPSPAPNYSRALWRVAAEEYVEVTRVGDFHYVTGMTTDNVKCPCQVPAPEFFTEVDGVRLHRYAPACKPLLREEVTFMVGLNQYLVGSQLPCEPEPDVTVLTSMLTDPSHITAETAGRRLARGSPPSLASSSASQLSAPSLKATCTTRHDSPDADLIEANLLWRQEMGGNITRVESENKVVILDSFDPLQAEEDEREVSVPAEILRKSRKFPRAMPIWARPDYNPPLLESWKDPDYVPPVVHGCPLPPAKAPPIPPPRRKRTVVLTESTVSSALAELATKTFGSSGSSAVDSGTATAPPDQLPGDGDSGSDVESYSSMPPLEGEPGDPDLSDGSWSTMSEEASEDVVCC

In the case of COC(=O)N[C@H](C(=O)N1CCC[C@H]1c1ncc(-c2ccc(C#CC#Cc3cnc([C@@H]4CCCN4C(=O)[C@H](NC(=O)OC)c4ccccc4)[nH]3)c(-c3cccc(F)c3F)c2)[nH]1)C(C)C, the Cmax [1] is reported as 38.3 ng/mL, the half-life [2] is reported as 0.6 h and the MRT last at 24 h [3] is reported as 4.2 h. The Tmax [4] was 1 h, the bioavailability [5] was 4.3% and the Cmax [6] was 114 ng/mL. For the same compound, the MRT inf [7] was 1.5 h, the AUC(0-inf) [8] was 61.7 ng·h/mL and the AUC(0-inf) [9] was 285 ng·h/mL. For the same compound, the AUC(0-t) at 24 h [10] was 58.7 ng·h/mL, the AUC(0-t) at 24 h [11] was 279 ng·h/mL and the Tmax [12] was 4.98 min. For the same compound, the half-life [13] was 4.6 h, the MRT inf [14] was 4.7 h and the MRT last at 24 h [15] was 1.4 h.

COC(=O)N[C@H](C(=O)N1CCC[C@H]1c1ncc(C#CC#Cc2ccc(-c3cnc([C@@H]4CCCN4C(=O)[C@@H](NC(=O)OC)C(C)C)[nH]3)cc2-c2ccc(C(C)(C)C)cc2)[nH]1)C(C)C gave a CC50 at 72 h [16] of over 10 µM.

In the case of COC(=O)N[C@H](C(=O)N1CCC[C@H]1c1ncc(C#CC#Cc2ccc(-c3cnc([C@@H]4CCCN4C(=O)[C@@H](NC(=O)OC)C(C)C)[nH]3)cc2-c2ccc3ccccc3c2)[nH]1)C(C)C, the CC50 at 72 h [16] is reported as over 10 µM.

With COC(=O)N[C@H](C(=O)N1CCC[C@H]1c1ncc(C#CC#Cc2ccc(-c3cnc([C@@H]4CCCN4C(=O)[C@@H](NC(=O)OC)C(C)C)[nH]3)cc2-c2cccc(-c3ccccc3)c2)[nH]1)C(C)C the CC50 at 72 h [16] was over 10 µM.

In the case of COC(=O)N[C@H](C(=O)N1CCC[C@H]1c1ncc(-c2ccc(C#CC#Cc3cnc([C@@H]4CCCN4C(=O)[C@H](NC(=O)OC)c4ccccc4)[nH]3)c(-c3ccc(N(C)C)cc3)c2)[nH]1)C(C)C, the CC50 at 72 h [16] is reported as over 10 µM.

In the case of COC(=O)N[C@H](C(=O)N1CCC[C@H]1c1ncc(C#CC#Cc2c(C)cc(-c3cnc([C@@H]4CCCN4C(=O)[C@@H](NC(=O)OC)C(C)C)[nH]3)cc2-c2ccccc2)[nH]1)C(C)C, the CC50 at 72 h [16] is reported as over 10 µM.

With COC(=O)N[C@H](C(=O)N1CCC[C@H]1c1ncc(-c2ccc(C#CC#Cc3cnc([C@@H]4CCCN4C(=O)[C@H](NC(=O)OC)c4ccccc4)[nH]3)c(-c3ccc(C(C)(C)C)cc3)c2)[nH]1)C(C)C the CC50 at 72 h [16] was over 10 µM.

Compound COC(=O)N[C@H](C(=O)N1CCC[C@H]1c1ncc(-c2ccc(C#CC#Cc3cnc([C@@H]4CCCN4C(=O)[C@H](NC(=O)OC)c4ccccc4)[nH]3)c(-c3ccccc3)c2)[nH]1)C(C)C.Cl.Cl has a Cmax [1] of 2980 ng/mL, a half-life [2] of 1.6 h and an MRT last at 24 h [3] of 1.2 h. For the same compound, the Tmax [4] was 2 h, the CC50 at 72 h [16] was over 10 µM and the bioavailability [5] was 31%. The Cmax [6] was 7760 ng/mL, the MRT inf [7] was 3.1 h and the AUC(0-inf) [8] was 13100 ng·h/mL. For the same compound, the AUC(0-inf) [9] was 8330 ng·h/mL, the AUC(0-t) at 24 h [10] was 12600 ng·h/mL and the AUC(0-t) at 24 h [11] was 8260 ng·h/mL. The Tmax [12] was 4.98 min, the half-life [13] was 1.2 h and the MRT inf [14] was 1.3 h. It also gave an MRT last at 24 h [15] of 2.8 h.

For COC(=O)N[C@H](C(=O)N1CCC[C@H]1c1ncc(-c2ccc(C#CC#Cc3cnc([C@@H]4CCCN4C(=O)[C@H](NC(=O)OC)c4ccccc4)[nH]3)c(N3CCN(C)CC3)c2)[nH]1)C(C)C, the CC50 at 72 h [16] was over 10 µM.

In the case of COC(=O)N[C@H](C(=O)N1CCC[C@H]1c1ncc(-c2ccc(C#CC#Cc3cnc([C@@H]4CCCN4C(=O)[C@H](NC(=O)OC)c4ccccc4)[nH]3)c(N(C)c3ccccc3)c2)[nH]1)C(C)C, the CC50 at 72 h [16] is reported as over 10 µM.

For COC(=O)NC(C(=O)N1CCC[C@H]1c1ncc(-c2ccc(C#CC#Cc3cnc([C@@H]4CCCN4C(=O)C(NC(=O)OC)C(C)C)[nH]3)cc2)[nH]1)c1ccccc1 (single isomer, unassigned), the CC50 at 72 h [16] was over 10 µM and the Ratio IC50 [17] was 6.8.

With COC(=O)N[C@H](C(=O)N1CCC[C@H]1c1ncc(-c2ccc(C#CC#Cc3cnc([C@@H]4CCCN4C(=O)[C@@H](NC(=O)OC)C(C)C)[nH]3)cc2)[nH]1)c1ccccc1 the CC50 at 72 h [16] was over 10 µM.
